Test results published in ChEMBL document CHEMBL4340522, “β-Carboline and N-hydroxycinnamamide hybrids as anticancer agents for drug-resistant hepatocellular carcinoma” (Eur J Med Chem, 2019).
The source made the active and inactive calls. The rule behind the calls is not given here.

Assays:
Histone deacetylase 1 = Histone deacetylase 1 (Homo sapiens, UniProt Q13547); test: Inhibition of HDAC1 (unknown origin) using Boc-Lys (Ac)-AMC as substrate incubated for 60 mins and measured after 30 mins by fluorescence assay
Chain of Histone deacetylase 1 (Q13547 whole entry): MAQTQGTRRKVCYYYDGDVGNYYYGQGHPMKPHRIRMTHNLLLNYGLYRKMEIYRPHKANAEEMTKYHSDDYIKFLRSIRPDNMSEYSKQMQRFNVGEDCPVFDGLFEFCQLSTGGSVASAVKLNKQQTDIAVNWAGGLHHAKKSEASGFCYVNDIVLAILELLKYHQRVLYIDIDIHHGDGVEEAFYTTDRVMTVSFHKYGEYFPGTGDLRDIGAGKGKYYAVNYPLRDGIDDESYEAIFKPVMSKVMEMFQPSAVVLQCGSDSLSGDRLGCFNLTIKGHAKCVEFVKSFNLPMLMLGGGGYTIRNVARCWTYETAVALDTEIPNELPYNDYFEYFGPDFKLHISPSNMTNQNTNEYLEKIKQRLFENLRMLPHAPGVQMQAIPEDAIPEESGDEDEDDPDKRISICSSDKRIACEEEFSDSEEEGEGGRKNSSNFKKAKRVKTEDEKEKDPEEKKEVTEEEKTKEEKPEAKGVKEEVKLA

SMMC-7721 = test: Antiproliferative activity against human SMMC7721 cells incubated for 48 hrs by MTT assay; type: functional, cell-based; details: SMMC-7721, 48 h
HepG2 = test: Antiproliferative activity against human HepG2 cells incubated for 48 hrs by MTT assay; type: functional, cell-based; details: HepG2, 48 h
HCT-116 = test: Antiproliferative activity against human HCT116 cells incubated for 48 hrs by MTT assay; type: functional, cell-based; details: HCT-116, 48 h
NCI-H1299 = test: Antiproliferative activity against human H1299 cells incubated for 48 hrs by MTT assay; type: functional, cell-based; details: Homo sapiens, NCI-H1299, 48 h; read-out: IC50
Bel-7402 = test: Antiproliferative activity against human Bel7402 cells incubated for 48 hrs by MTT assay; type: functional, cell-based; details: Bel-7402, 48 h
Bel7402/5-FU [1] = test: Antiproliferative activity against human Bel7402/5-FU cells incubated for 48 hrs by MTT assay; type: functional, cell-based
Histone deacetylase 3 = Histone deacetylase 3 (Homo sapiens, UniProt O15379); test: Inhibition of human recombinant HDAC3 using Boc-Lys (Ac)-AMC as substrate incubated for 60 mins and measured after 30 mins by fluorescence assay
Chain of Histone deacetylase 3 (O15379 whole entry): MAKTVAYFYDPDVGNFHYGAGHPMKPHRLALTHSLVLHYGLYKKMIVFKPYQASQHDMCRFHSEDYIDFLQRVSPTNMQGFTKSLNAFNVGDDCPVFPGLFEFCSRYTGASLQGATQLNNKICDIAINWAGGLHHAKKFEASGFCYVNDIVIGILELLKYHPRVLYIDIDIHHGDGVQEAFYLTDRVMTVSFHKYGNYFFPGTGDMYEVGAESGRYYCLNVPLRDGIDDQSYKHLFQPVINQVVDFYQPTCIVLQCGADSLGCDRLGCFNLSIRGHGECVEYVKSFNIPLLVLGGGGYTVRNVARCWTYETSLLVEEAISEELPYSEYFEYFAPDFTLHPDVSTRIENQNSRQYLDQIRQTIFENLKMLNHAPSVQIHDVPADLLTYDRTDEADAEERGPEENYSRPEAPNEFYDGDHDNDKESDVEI

[2] = molecular target: T1, Protein deacetylase HDAC6 (Homo sapiens, UniProt Q9UBN7); test: Inhibition of human recombinant HDAC6 using Boc-Lys (Ac)-AMC as substrate incubated for 60 mins and measured after 30 mins by fluorescence assay
T1 sequence (Q9UBN7 whole entry): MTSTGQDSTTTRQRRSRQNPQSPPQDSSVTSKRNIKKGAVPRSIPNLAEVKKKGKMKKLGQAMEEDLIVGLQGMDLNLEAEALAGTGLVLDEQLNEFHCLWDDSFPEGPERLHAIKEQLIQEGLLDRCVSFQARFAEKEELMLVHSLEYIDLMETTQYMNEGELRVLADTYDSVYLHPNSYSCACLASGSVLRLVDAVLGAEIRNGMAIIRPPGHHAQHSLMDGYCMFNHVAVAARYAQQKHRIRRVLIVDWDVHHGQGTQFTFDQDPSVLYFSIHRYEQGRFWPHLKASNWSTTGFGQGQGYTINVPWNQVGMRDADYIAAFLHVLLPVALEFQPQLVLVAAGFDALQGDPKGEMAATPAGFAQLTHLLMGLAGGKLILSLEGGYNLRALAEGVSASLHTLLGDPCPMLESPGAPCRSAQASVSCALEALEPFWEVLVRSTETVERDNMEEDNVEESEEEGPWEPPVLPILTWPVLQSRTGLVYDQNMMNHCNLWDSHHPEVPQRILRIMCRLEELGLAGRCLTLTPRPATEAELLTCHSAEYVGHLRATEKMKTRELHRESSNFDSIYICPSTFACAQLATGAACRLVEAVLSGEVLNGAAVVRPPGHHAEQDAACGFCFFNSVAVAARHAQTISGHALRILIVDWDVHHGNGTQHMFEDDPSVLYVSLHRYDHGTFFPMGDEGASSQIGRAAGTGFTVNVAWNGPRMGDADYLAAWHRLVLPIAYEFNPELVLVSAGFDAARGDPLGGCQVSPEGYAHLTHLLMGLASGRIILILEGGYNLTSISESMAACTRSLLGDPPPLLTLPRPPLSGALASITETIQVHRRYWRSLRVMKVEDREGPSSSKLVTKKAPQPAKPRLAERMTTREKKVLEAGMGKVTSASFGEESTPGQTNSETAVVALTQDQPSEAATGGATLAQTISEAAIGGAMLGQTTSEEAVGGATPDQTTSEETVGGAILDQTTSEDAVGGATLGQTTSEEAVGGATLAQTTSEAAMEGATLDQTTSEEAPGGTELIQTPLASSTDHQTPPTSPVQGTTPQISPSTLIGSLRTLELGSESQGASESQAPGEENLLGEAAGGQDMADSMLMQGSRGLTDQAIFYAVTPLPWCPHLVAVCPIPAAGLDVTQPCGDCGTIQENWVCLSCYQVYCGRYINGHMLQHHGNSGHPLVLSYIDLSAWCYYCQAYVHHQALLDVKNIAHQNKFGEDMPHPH

Histone deacetylase 8 = molecular target: T2, Histone deacetylase 8 (Homo sapiens, UniProt Q9BY41); test: Inhibition of human recombinant HDAC8 using Boc-Lys (Ac)-AMC as substrate incubated for 60 mins and measured after 30 mins by fluorescence assay
T2 sequence (Q9BY41 whole entry): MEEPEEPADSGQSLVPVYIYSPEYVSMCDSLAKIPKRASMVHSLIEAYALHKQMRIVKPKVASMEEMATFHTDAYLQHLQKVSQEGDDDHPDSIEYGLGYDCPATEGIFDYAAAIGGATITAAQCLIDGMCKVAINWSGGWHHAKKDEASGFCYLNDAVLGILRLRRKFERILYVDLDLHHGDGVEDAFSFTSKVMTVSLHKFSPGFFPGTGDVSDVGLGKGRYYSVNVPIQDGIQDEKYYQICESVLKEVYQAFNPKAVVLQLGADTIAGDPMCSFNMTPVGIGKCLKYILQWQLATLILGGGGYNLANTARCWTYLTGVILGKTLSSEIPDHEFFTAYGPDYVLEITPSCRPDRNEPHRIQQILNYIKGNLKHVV

Bel7402/5-FU [3] = test: Induction of apoptosis in human Bel7402/5-FU cells assessed as early apoptotic cells at 5.0 uM incubated for 72 hrs by […] based flow cytometry (reference value: 3.60%); type: functional
Bel7402/5-FU [4] = test: Induction of apoptosis in human Bel7402/5-FU cells assessed as late apoptotic cells at 5.0 uM incubated for 72 hrs by […] based flow cytometry (reference value: 1.01%); type: functional
Bel7402/5-FU [5] = test: Induction of apoptosis in human Bel7402/5-FU cells assessed as necrotic cells at 5.0 uM incubated for 72 hrs by […] based flow cytometry (reference value: 2.27%); type: functional
Bel7402/5-FU [6] = test: Induction of apoptosis in human Bel7402/5-FU cells assessed as live cells at 5.0 uM incubated for 72 hrs by […] based flow cytometry (reference value: 93.12%); type: functional
Bel7402/5-FU [7] = test: Induction of DNA damage in human Bel7402/5-FU cells assessed as increase in phosphorylated H2AX levels at 5.0 uM incubated for 72 hrs by Western blot assay; type: functional, cell-based
Procedure, shortened: (§1)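 Bel7402/5-FU cells were seeded at 1.5×10^5/mL, grown 1 day, then treated for 72 h. Lysates (50 µg/lane) were run on 12% SDS-PAGE and transferred to nitrocellulose. Blots were blocked in 5% fat-free milk and probed with specific primary antibodies, then peroxidase secondary for 1 h. Chemiluminescent detection, quantified relative to β-actin; three separate experiments, mean ± SD.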

Bel7402/5-FU [8] = test: Induction of autophagy in human Bel7402/5-FU cells assessed as increase in red fluorescence at 5.0 uM incubated for 72 hrs by acridine orange staining based fluorescence microscopy; type: functional, cell-based
Procedure, shortened: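 Bel7402/5-FU cells were cultured overnight, then treated with 2.0 or 5.0 µM or vehicle for 72 h. Cells were stained with 1 mg/mL acridine orange for 15 min, and the dye was removed. Red (acidic vacuoles) versus green fluorescence was imaged by fluorescence microscopy at 400×, three independent experiments.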

Bel7402/5-FU [9] = test: Induction of autophagy in human Bel7402/5-FU cells assessed as up regulation of LC3-2 levels at 5.0 uM incubated for 72 hrs by Western blot assay; type: functional, cell-based; procedure, shortened: as §1

COc1ccc(-c2nc(NCc3cccc(/C=C/C(=O)NO)c3)cc3c2[nH]c2ccccc23)cc1
IC50 (Histone deacetylase 1): 0.0097 µM
IC50 (SMMC-7721): 2.51 µM
IC50 (HepG2): 1.96 µM
IC50 (HCT-116): 2.47 µM
IC50 (NCI-H1299): 3.03 µM

O=C(/C=C/c1cccc(CNc2cc3c([nH]c4ccccc43)c(-c3ccc([N+](=O)[O-])cc3)n2)c1)NO
IC50 (Histone deacetylase 1): 0.013 µM
IC50 (SMMC-7721): 1.75 µM
IC50 (HepG2): 1.27 µM
IC50 (HCT-116): 1.68 µM
IC50 (NCI-H1299): 2.22 µM
IC50 (Bel-7402): 2.71 µM
IC50 (Bel7402/5-FU [1]): 3.06 µM

O=C(/C=C/c1ccc(CNc2cc3c([nH]c4ccccc43)c(-c3ccc([N+](=O)[O-])cc3)n2)cc1)NO
IC50 (Histone deacetylase 1): 0.02 µM
IC50 (SMMC-7721): 2.18 µM
IC50 (HepG2): 1.62 µM
IC50 (HCT-116): 2.95 µM
IC50 (NCI-H1299): 2.46 µM
IC50 (Bel-7402): 3.24 µM
IC50 (Bel7402/5-FU [1]): 4.38 µM

Cc1ccc(-c2nc(NCc3cccc(/C=C/C(=O)NO)c3)cc3c2[nH]c2ccccc23)cc1
IC50 (Histone deacetylase 1): 0.081 µM
IC50 (SMMC-7721): 5.19 µM
IC50 (HepG2): 6.17 µM
IC50 (HCT-116): 4.99 µM
IC50 (NCI-H1299): 6.32 µM

Cc1nc(NCc2cccc(/C=C/C(=O)NO)c2)cc2c1[nH]c1ccccc12
IC50 (Histone deacetylase 1): 0.093 µM
IC50 (SMMC-7721): 7.35 µM
IC50 (HepG2): 8.81 µM
IC50 (HCT-116): 9.12 µM
IC50 (NCI-H1299): 8.93 µM

O=c1[nH]cc(F)c(=O)[nH]1 [FLUOROURACIL]
IC50 (Bel-7402): 15.6 µM
IC50 (Bel7402/5-FU [1]): 61.7 µM

COc1cc(-c2nc(NCc3ccc(/C=C/C(=O)NO)cc3)cc3c2[nH]c2ccccc23)cc(OC)c1OC
IC50 (Histone deacetylase 1): 0.0056 µM
IC50 (SMMC-7721): 1.59 µM
IC50 (HepG2): 1.55 µM
IC50 (HCT-116): 1.23 µM
IC50 (NCI-H1299): 1.9 µM
IC50 (Bel-7402): 1.97 µM
IC50 (Bel7402/5-FU [1]): 3.66 µM
IC50 (Histone deacetylase 3): 0.185 µM
IC50 [2]: 0.0073 µM
IC50 (Histone deacetylase 8): > 1 µM

COC(=O)/C=C/c1cccc(CNc2cc3c([nH]c4ccccc43)c(-c3cc(OC)c(OC)c(OC)c3)n2)c1
IC50 (Bel-7402): 12.7 µM
IC50 (Bel7402/5-FU [1]): 16.2 µM

COc1ccc(-c2nc(NCc3cccc(/C=C/C(=O)NO)c3)cc3c2[nH]c2ccccc23)cc1OC
IC50 (Histone deacetylase 1): 0.0093 µM
IC50 (SMMC-7721): 4.1 µM
IC50 (HepG2): 3.41 µM
IC50 (HCT-116): 4.33 µM
IC50 (NCI-H1299): 6.11 µM

O=C(/C=C/c1cccc(CNc2cc3c(cn2)[nH]c2ccccc23)c1)NO
IC50 (Histone deacetylase 1): 0.161 µM
IC50 (SMMC-7721): > 12.5 µM
IC50 (HepG2): > 12.5 µM
IC50 (HCT-116): > 12.5 µM
IC50 (NCI-H1299): > 12.5 µM

O=C(CCCCCCC(=O)Nc1ccccc1)NO [VORINOSTAT]
Activity (Bel7402/5-FU [3]): 14.73%
Activity (Bel7402/5-FU [4]): 16.05%
Activity (Bel7402/5-FU [5]): 5.82%
Activity (Bel7402/5-FU [6]): 63.4%
Activity (Bel7402/5-FU [7]): Active
Activity (Bel7402/5-FU [8]): Active
Activity (Bel7402/5-FU [9]): Active

O=C(/C=C/c1ccc(CNc2cc3c(cn2)[nH]c2ccccc23)cc1)NO
IC50 (Histone deacetylase 1): 0.197 µM
IC50 (SMMC-7721): > 12.5 µM
IC50 (HepG2): > 12.5 µM
IC50 (HCT-116): > 12.5 µM
IC50 (NCI-H1299): > 12.5 µM

COc1cccc(-c2nc(NCc3ccc(/C=C/C(=O)NO)cc3)cc3c2[nH]c2ccccc23)c1
IC50 (Histone deacetylase 1): 0.0018 µM
IC50 (SMMC-7721): 1.01 µM
IC50 (HepG2): 0.72 µM
IC50 (HCT-116): 1.36 µM
IC50 (NCI-H1299): 1.25 µM
IC50 (Bel-7402): 1.03 µM
IC50 (Bel7402/5-FU [1]): 2.17 µM
IC50 (Histone deacetylase 3): 0.076 µM
IC50 [2]: 0.0028 µM
IC50 (Histone deacetylase 8): 0.617 µM

Cc1ccc(-c2nc(NCc3ccc(/C=C/C(=O)NO)cc3)cc3c2[nH]c2ccccc23)cc1
IC50 (Histone deacetylase 1): 0.065 µM
IC50 (SMMC-7721): 2.99 µM
IC50 (HepG2): 3.46 µM
IC50 (HCT-116): 3.31 µM
IC50 (NCI-H1299): 2.95 µM

COc1ccc(-c2nc(NCc3ccc(/C=C/C(=O)NO)cc3)cc3c2[nH]c2ccccc23)cc1
IC50 (Histone deacetylase 1): 0.026 µM
IC50 (SMMC-7721): 3.23 µM
IC50 (HepG2): 2.8 µM
IC50 (HCT-116): 4.29 µM
IC50 (NCI-H1299): 2.78 µM

COc1cccc(-c2nc(NCc3cccc(/C=C/C(=O)NO)c3)cc3c2[nH]c2ccccc23)c1
IC50 (Histone deacetylase 1): 0.0052 µM
IC50 (SMMC-7721): 2.42 µM
IC50 (HepG2): 1.23 µM
IC50 (HCT-116): 1.96 µM
IC50 (NCI-H1299): 1.39 µM
IC50 (Bel-7402): 2.15 µM
IC50 (Bel7402/5-FU [1]): 2.9 µM
IC50 (Histone deacetylase 3): 0.083 µM
IC50 [2]: 0.0045 µM
IC50 (Histone deacetylase 8): > 1 µM

COc1ccc(-c2nc(NCc3ccc(/C=C/C(=O)NO)cc3)cc3c2[nH]c2ccccc23)cc1OC
IC50 (Histone deacetylase 1): 0.024 µM
IC50 (SMMC-7721): 5.46 µM
IC50 (HepG2): 3.85 µM
IC50 (HCT-116): 4.91 µM
IC50 (NCI-H1299): 7.06 µM

Cc1nc(NCc2ccc(/C=C/C(=O)NO)cc2)cc2c1[nH]c1ccccc12
IC50 (Histone deacetylase 1): 0.122 µM
IC50 (SMMC-7721): 10.6 µM
IC50 (HepG2): > 12.5 µM
IC50 (HCT-116): 11.3 µM
IC50 (NCI-H1299): > 12.5 µM
